ChEMBL document CHEMBL2034886, “Anticancer and radiosensitizing evaluation of some new pyranothiazole-Schiff bases bearing the biologically active sulfonamide moiety” (Eur J Med Chem, 2012)
pIC50: −log10 of the molar value.

Key:
MCF7 [1] = assay: Cytotoxicity against human MCF7 cells assessed as surviving fraction at 25 uM after 48 hrs by sulforhodamine B assay; format: functional
In short: (§1)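 SRB assay on MCF7 breast cancer cells plated at 10^4 cells/well for 24 h before treatment. Compounds were dissolved in DMSO, diluted with saline and tested at 10, 25, 50 and 100 in triplicate wells for 48 h at 37 °C under 5% CO₂. Cells were fixed and stained 30 min with 0.4% SRB in 1% acetic acid, washed four times with acetic acid, and the dye was recovered in Tris-EDTA and read on an ELISA reader. IC50 was taken from the survival curve.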

MCF7 [2] = assay: Cytotoxicity against 8 Gy irradiated human MCF7 cells assessed as surviving fraction at 50 uM after 1 hr by clonogenic assay (reference value: 0.927 +/- 0.02); format: functional
In short: (§2)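 MCF7 cells were treated with compound at 10, 25, 50 or 100 combined with one 8 Gy dose of ¹³⁷Cs gamma radiation at 1 Gy/min. Surviving fraction was measured 1 h after irradiation and given as mean ± SE relative to control, analysed by one-way ANOVA. IC50 was derived by nonlinear regression curve fitting.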

MCF7 [3] = assay: Cytotoxicity against 8 Gy irradiated human MCF7 cells assessed as surviving fraction at 100 uM after 1 hr by clonogenic assay (reference value: 0.927 +/- 0.02); format: functional; in short: as §2
MCF7 [4] = assay: Cytotoxicity against human MCF7 cells after 48 hrs by sulforhodamine B assay; format: functional, cell-based; details: MCF7, 48 h; in short: as §1
MCF7 [5] = assay: Cytotoxicity against 8 Gy irradiated human MCF7 cells after 1 hr by clonogenic assay; format: functional, cell-based; details: MCF7, light or radiation study; in short: as §2
MCF7 [6] = assay: Cytotoxicity against 8 Gy irradiated human MCF7 cells assessed as surviving fraction at 10 uM after 1 hr by clonogenic assay (reference value: 0.927 +/- 0.02); format: functional; in short: as §2
MCF7 [7] = assay: Cytotoxicity against human MCF7 cells assessed as surviving fraction at 100 uM after 48 hrs by sulforhodamine B assay; format: functional; in short: as §1
MCF7 [8] = assay: Cytotoxicity against 8 Gy irradiated human MCF7 cells assessed as surviving fraction at 25 uM after 1 hr by clonogenic assay (reference value: 0.927 +/- 0.02); format: functional; in short: as §2
MCF7 [9] = assay: Cytotoxicity against human MCF7 cells assessed as surviving fraction at 10 uM after 48 hrs by sulforhodamine B assay; format: functional; in short: as §1
MCF7 [10] = assay: Cytotoxicity against human MCF7 cells assessed as surviving fraction at 50 uM after 48 hrs by sulforhodamine B assay; format: functional; parameters: unit not given here; in short: as §1
MCF7 [11] = assay: Ratio of doxorubicin IC50 to compound IC50 for human MCF7 cells; format: functional

Row | SMILES | Activity (MCF7 [1]) [%] | Activity (MCF7 [2]) [fraction] | Activity (MCF7 [3]) | pIC50 (MCF7 [4]) | pIC50 (MCF7 [5]) | Activity (MCF7 [6]) | Activity (MCF7 [7]) [%] | Activity (MCF7 [8]) | Activity (MCF7 [9]) [fraction] | Activity (MCF7 [10]) | Ratio IC50 (MCF7 [11])
1 | COc1ccc(C2C(C#N)=C(N)Oc3nc(Nc4ccc(S(N)(=O)=O)cc4)sc32)cc1 (stereo not drawn) | 55 | 0.171 | 0.201 fraction (of control) | 4.56 | 4.83 | 0.618 fraction (unitless) | 35 | 0.346 fraction (of 1) | 0.81 | 0.331 | –
2 | COc1ccc(C2C(C#N)=C(/N=C/c3ccccc3)Oc3nc(Nc4ccc(S(N)(=O)=O)cc4)sc32)cc1 (stereo not drawn) | 66.8 | – | – | 4.47 | – | – | 27.1 | – | 0.825 | 0.307 | –
3 | COc1ccc(C2C(C#N)=C(/N=C/c3ccccc3Cl)Oc3nc(Nc4ccc(S(N)(=O)=O)cc4)sc32)cc1 (stereo not drawn) | 32.3 | 0.135 | 0.119 fraction (of control) | 4.99 | 5.04 | 0.453 fraction (unitless) | 46 | 0.237 fraction (of 1) | 0.541 | 0.36 | 3.1
4 | COc1ccc(C2C(C#N)=C(/N=C/c3ccc(Cl)cc3)Oc3nc(Nc4ccc(S(N)(=O)=O)cc4)sc32)cc1 (stereo not drawn) | 25.1 | 0.17 | 0.201 fraction (of control) | 5.02 | 5.06 | 0.311 fraction (unitless) | 29 | 0.217 fraction (of 1) | 0.443 | 0.355 | –
5 | COc1ccc(C2C(C#N)=C(/N=C/c3cccc(Br)c3)Oc3nc(Nc4ccc(S(N)(=O)=O)cc4)sc32)cc1 (stereo not drawn) | 23.3 | 0.119 | 0.235 fraction (of control) | 5.03 | 5.06 | 0.319 fraction (unitless) | 30.9 | 0.211 fraction (of 1) | 0.435 | 0.371 | 3.4
6 | COc1ccc(C2C(C#N)=C(/N=C/c3ccc(F)cc3)Oc3nc(Nc4ccc(S(N)(=O)=O)cc4)sc32)cc1 (stereo not drawn) | 55.1 | – | – | 4.54 | – | – | 44.3 | – | 0.845 | 0.38 | –
7 | COc1ccc(C2C(C#N)=C(/N=C/c3ccc(Cl)cc3Cl)Oc3nc(Nc4ccc(S(N)(=O)=O)cc4)sc32)cc1 (stereo not drawn) | 50.3 | – | – | 4.63 | – | – | 39.1 | – | 0.693 | 0.377 | –
8 | COc1ccc(C2C(C#N)=C(/N=C/c3ccc([N+](=O)[O-])cc3)Oc3nc(Nc4ccc(S(N)(=O)=O)cc4)sc32)cc1 (stereo not drawn) | 32.7 | 0.1 | 0.13 fraction (of control) | 5.01 | 5.12 | 0.403 fraction (unitless) | 38.1 | 0.201 fraction (of 1) | 0.48 | 0.313 | 3.3
9 | COc1ccc(C2C(C#N)=C(/N=C/c3ccc(N(C)C)cc3)Oc3nc(Nc4ccc(S(N)(=O)=O)cc4)sc32)cc1 (stereo not drawn) | 70.1 | – | – | 4.44 | – | – | 37.8 | – | 0.792 | 0.347 | –
10 | COc1ccc(C2C(C#N)=C(/N=C/C=C/c3ccccc3)Oc3nc(Nc4ccc(S(N)(=O)=O)cc4)sc32)cc1 (stereo not drawn) | 60.1 | – | – | 4.54 | – | – | 37 | – | 0.828 | 0.242 | –
11 | COc1ccc(C2C(C#N)=C(/N=C/c3ccc(O)cc3)Oc3nc(Nc4ccc(S(N)(=O)=O)cc4)sc32)cc1 (stereo not drawn) | 63.8 | – | – | 4.46 | – | – | 30.7 | – | 0.872 | 0.37 | –
12 | COc1ccc(C2C(C#N)=C(/N=C/c3ccc4c(c3)OCO4)Oc3nc(Nc4ccc(S(N)(=O)=O)cc4)sc32)cc1 (stereo not drawn) | 66 | – | – | 4.42 | – | – | 39.3 | – | 0.814 | 0.419 | –
